# From ChEMBL document CHEMBL1153067, “Synthesis and optimization of 2-pyridin-3-yl-benzo[d][1,3]oxazin-4-one based inhibitors of human neutrophil elastase” (Bioorg Med Chem Lett, 2009)
# Test: Chemical stability in 200 mM sodium borate buffer at pH 9.2
# Format: physicochemical
# How it was run: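 Alkaline hydrolysis followed by loss of the intact benzoxazinone ring absorbance maximum (340 nm 10 nm) in 200 mM sodium borate, pH 9.2, with 1% DMSO.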
row,half-life [h],SMILES
1,4,CCc1cc(OC)cc2nc(-c3cccnc3N3CCN(C)CC3)oc(=O)c12
2,1.08,CCc1cccc2nc(-c3cccnc3N3CCN(C)CC3)oc(=O)c12
3,16.7,CCc1cc(OC)cc2nc(-c3cccnc3N3CCC(C(=O)O)CC3)oc(=O)c12
4,122,CCc1cc(N(C)C)cc2nc(-c3cccnc3N3CCN(C)CC3)oc(=O)c12
5,115,CCc1cc(N(C)C)cc2nc(-c3cccnc3N3CCN(C4CCN(C)CC4)CC3)oc(=O)c12
6,23.3,CCc1cc(OC)cc2nc(-c3cccnc3N3CCN(C4CCN(C)CC4)CC3)oc(=O)c12
7,0.933,CCc1cccc2nc(-c3cccnc3N3CCN(C4CCN(C)CC4)CC3)oc(=O)c12
8,1.48,CCc1cccc2nc(-c3cccnc3N3CCC(C(=O)O)CC3)oc(=O)c12

# Test: Stability in heparin treated rat plasma at 2 uM at 37 degC by electrospray ionization mass spectrometry
# Format: ADME, cell-free
# How it was run: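 Compounds at […] incubated at 37 °C in heparinized rat plasma. Plasma proteins precipitated with acetonitrile, then compound quantified by ESI-MS against an internal standard. t1/2 derived from a first-order rate constant fitted to concentration versus time.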
row,SMILES,half-life at 2 µM [h]
1,CCc1cc(OC)cc2nc(-c3cccnc3N3CCN(C4CCCC4)CC3)oc(=O)c12,1.5
2,CCc1cc(OC)cc2nc(-c3cccnc3N3CCN(CCN(C)C)CC3)oc(=O)c12,0.13
3,CCc1cc(OC)cc2nc(-c3cccnc3N3CCC(C(=O)O)CC3)oc(=O)c12,1.35
4,CCc1cc(OC)cc2nc(-c3cccnc3N3CCN(CCN4CCOCC4)CC3)oc(=O)c12,0.317
5,CCc1cc(OC)cc2nc(-c3cccnc3N3CCC[C@@H](C(=O)O)C3)oc(=O)c12,2.5
6,CCc1cc(OC)cc2nc(-c3cccnc3N3CCC[C@H](C(=O)O)C3)oc(=O)c12,2.33

# Other lines, results leading:
row,half-life at 2 µM [h],SMILES
1,0.8,CCc1cc(OC)cc2nc(-c3cccnc3N3CCN(CC(C)C)CC3)oc(=O)c12
2,1.4,CCc1cc(OC)cc2nc(-c3cccnc3N3CCN(C)CC3)oc(=O)c12
3,0.283,CCc1cc(OC)cc2nc(-c3cccnc3N3CCN(CCO)CC3)oc(=O)c12
4,0.183,CCc1cc(OC)cc2nc(-c3cccnc3N3CCN(CCC#N)CC3)oc(=O)c12
5,4.5,CCc1cc(OC)cc2nc(-c3cccnc3N3CCN(CC(=O)O)CC3)oc(=O)c12
6,1.15,CCc1cc(OC)cc2nc(-c3cccnc3N3CCN(CC4CC4)CC3)oc(=O)c12
7,0.867,CCc1cc(OC)cc2nc(-c3cccnc3N3CCN(CCOC)CC3)oc(=O)c12
8,0.85,CCCCN1CCN(c2ncccc2-c2nc3cc(OC)cc(CC)c3c(=O)o2)CC1
